PfM18AAP inh-1: blocks P. falciparum M18 aspartyl aminopeptidase; inhibition, % at 7.35 µM; recombinant PfM18AAP, H-Glu-NHMec fluorogenic cleavage; hit rate 1.2% among 290,000;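 active = inhibition above the campaign mean inhibition over all tested compounds plus 3 SD, cut at about 28% in these data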
NRP1-CendR mod: NRP-1/CendR interaction modulation | AID 602438 | hit rate 0.85% among 360,000 | inhibition, % at 25 µM | FAM-RPARPAR peptide binding to NRP-1, fluorescence polarization;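 active = inhibition or corrected inhibition above about 18%, plus a signal ratio from 0.5 to 1.5, limit read from the data, passing the limit was not always enough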
m5-HT2A agonist: mouse HTR2A agonism via beta-arrestin recruitment. CHO-K1 mHTR2A beta-arrestin complementation, luminescence; percent of 30 µM serotonin response. activation, % at 7.6 µM. hit rate 0.66% among 360,000;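 active = activation above a run cutoff, the mean activation of all tested compounds plus 3 SD, cut at about 14% in these data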
Target sequence (P35363 whole entry, looked up): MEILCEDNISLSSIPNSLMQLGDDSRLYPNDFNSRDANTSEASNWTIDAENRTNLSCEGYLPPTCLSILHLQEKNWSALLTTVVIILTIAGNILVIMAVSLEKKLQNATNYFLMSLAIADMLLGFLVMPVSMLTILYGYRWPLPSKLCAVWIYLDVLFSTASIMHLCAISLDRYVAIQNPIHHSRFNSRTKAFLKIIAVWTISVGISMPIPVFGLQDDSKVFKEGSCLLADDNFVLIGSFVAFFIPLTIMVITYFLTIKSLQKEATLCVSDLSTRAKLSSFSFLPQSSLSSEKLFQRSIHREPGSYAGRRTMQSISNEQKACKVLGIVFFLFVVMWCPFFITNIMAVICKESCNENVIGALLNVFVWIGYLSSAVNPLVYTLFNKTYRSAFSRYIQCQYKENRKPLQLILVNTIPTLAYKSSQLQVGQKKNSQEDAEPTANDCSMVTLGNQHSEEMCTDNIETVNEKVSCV
Lipid droplet: hepatic lipid droplet formation modulation | AML12 mouse hepatocytes, oleate lipid droplets, BODIPY imaging | inhibition, % at 6.5 µM | hit rate 0.4% among 240,000 | AID 1656;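 active = lipid droplet intensity inhibited by at least 50%, with more than 500 cells counted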
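material = mouse AML12 hepatocyte cell line, fixed after treatment | also added = 100 µM oleic acid challenge | doses = compound at 6.5 µM only | schedule = overnight exposure | technique = Image-based BODIPY and DAPI two-channel analysis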
Arr AP2 block: human beta-arrestin and AP2 interaction inhibition; hit rate 0.31% among 340,000; inhibition, % at 10 µM; FITC-arrestin peptide / GST-AP2 beads, flow cytometry; AP2 beta2 appendage carries R879A mutation;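 active = inhibition above a set limit, near 3 SD of compounds lacking own fluorescence, cut at about 54% in these data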
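Measured by: flow cytometry, FL1 (488/535 nm); Material: AP2 appendage R879A on GSH beads; Evaluation: percent response; Timing: pre-incubation 12 min, peptide binding 1 h, room temperature; Also added: 50 nM FITC-arrestin peptide; Medium: PBS with 0.05% Tween 20 and 0.1% BSA.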
HGIII-sPLA2 inh: Inhibits HGIII-sPLA2 liposome hydrolysis, primary screen | QFRET BODIPY PC-A2 liposome hydrolysis, fluorescence | inhibition, % at 12.2 µM | hit rate 0.56% among 370,000;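 active = inhibition above mean plus 3 SD of compounds lying within the high and low control bounds, cut at about 19% in these data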
PfM18AAP inh-2: confirmation of Plasmodium falciparum M18 aspartyl aminopeptidase inhibitors. shares compounds with PfM18AAP inh-1. recombinant PfM18AAP, H-Glu-NHMec fluorogenic cleavage. inhibition, % at 7.35 µM. hit rate 28% among 2,400;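 active = mean inhibition over replicate wells above the hit cutoff set for the earlier primary screen, cut at about 29% in these data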
CTSL1 counter: counter-screen for PFM18AAP inhibitors: confirmation of human cathepsin L inhibitors | purified cathepsin L1, Z-Leu-Arg-MCA fluorescence | shares compounds with PfM18AAP inh-1 | AID 2178 | 2,400 tested, under 10 active | inhibition, % at 5.96 µM;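 active = average inhibition across replicates above the hit cutoff set in the earlier primary screen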
Large screens that a line does not name were inactive (follow-up assays come after a bar, where shown). Only some compounds are listed: those with a hit (about 3.3% of all), similar ones and a draw of the others.

O=C(CSc1nnc(-c2ccccn2)n1-c1ccc(Cl)cc1)Nc1ccc(S(=O)(=O)Nc2nccs2)cc1	none (no result: PfM18AAP inh-1, NRP1-CendR mod, m5-HT2A agonist, Lipid droplet, Arr AP2 block)
CC(C)[C@@H]1Cc2[nH][nH]c(=O)c2[C@H](C)O1	none (no result: PfM18AAP inh-1, Lipid droplet, Arr AP2 block)
O=C(OCC#CCSc1nnc(-c2cc3ccccc3cc2O)o1)c1ccc(F)cc1	none (no result: PfM18AAP inh-1, NRP1-CendR mod, m5-HT2A agonist, Lipid droplet, Arr AP2 block)
Cc1cccc(-c2cccc3c4c([nH]c23)[C@@H]2C[C@H](N(C)C(=O)C3CCCCC3)[C@H]([C@H](C)O)CN2CC4)c1	none (no result: PfM18AAP inh-1, NRP1-CendR mod, m5-HT2A agonist, Lipid droplet, Arr AP2 block)
CC(C)n1cnc2c(=S)nc[nH]c21	none | PfM18AAP inh-2 inactive | CTSL1 counter inactive
CC1(C)CC(=O)C2=C(C1)NC(SCC(=O)Nc1ccccc1)=C(C#N)C21CCCCC1	none (no result: Lipid droplet)
COC(=O)C1=C(C)N(C)C(=NCc2ccc3c(c2)OCO3)NC1c1ccc(Cl)cc1 (stereo not given)	none (no result: PfM18AAP inh-1, NRP1-CendR mod, m5-HT2A agonist, Lipid droplet, Arr AP2 block)
Cc1cncc(NCc2ccc3c(c2)OCO3)n1	none (no result: PfM18AAP inh-1, Lipid droplet, Arr AP2 block)
Cc1ccc2nc(/C(C#N)=C/c3ccc(O)c(O)c3)[nH]c2c1	PfM18AAP inh-1 60 | PfM18AAP inh-2 36 | CTSL1 counter inactive
COc1cc(NC(=O)Nn2cnnc2)cc(OC)c1OC	PfM18AAP inh-1 69.3 | PfM18AAP inh-2 53.6 | CTSL1 counter inactive
CCc1ccc(-c2cc(C(=O)Nn3cnnc3)c3ccccc3n2)cc1	PfM18AAP inh-1 43.0 | PfM18AAP inh-2 46.4 | CTSL1 counter inactive
C[C@H](NC(=O)[C@@H]1CSC2c3ccccc3C(=O)N21)C(=O)NC1CCCC1 (stereo not given in full)	none
COc1ccccc1-n1nnnc1SCC(=O)N(C)C1CCS(=O)(=O)C1 (stereo not given)	none (no result: PfM18AAP inh-1, Lipid droplet)
O=C(CSc1ncn[nH]1)c1cccc([N+](=O)[O-])c1	PfM18AAP inh-1 43 | PfM18AAP inh-2 38 | CTSL1 counter inactive
FC(F)(F)c1cc(-c2ccc3c(c2)OCO3)nc(NCc2ccco2)n1	PfM18AAP inh-1 37 (no result: Lipid droplet) | PfM18AAP inh-2 inactive | CTSL1 counter inactive
COc1ccc(-n2ncc3c2CC(C)(C)CC3NC(=O)c2cn[nH]c2)cc1 (stereo not given)	none
O=C(c1cnc2c(c1)COc1ccc(Cl)cc1-2)c1ccccc1O	none
CCOC(=O)CSc1nc2ccc(N3CCOCC3)cc2c(=O)n1Cc1ccc2c(c1)OCO2	PfM18AAP inh-1 37.1 (no result: NRP1-CendR mod, m5-HT2A agonist, Arr AP2 block, HGIII-sPLA2 inh) | PfM18AAP inh-2 inactive | CTSL1 counter inactive
Cc1ccccc1C(=O)Nn1cnnc1	PfM18AAP inh-1 33.0 | PfM18AAP inh-2 inactive | CTSL1 counter inactive
O=S(=O)(NNC(=S)Nc1ccc(S(=O)(=O)Nc2ncccn2)cc1)c1ccc(Br)cc1	PfM18AAP inh-1 41 | PfM18AAP inh-2 inactive | CTSL1 counter inactive
CCCOc1ccc(/C=C2/C(=O)ON=C2C)cc1OCC	PfM18AAP inh-1 40 | PfM18AAP inh-2 42 | CTSL1 counter inactive
COc1ccc(C(C(=O)NC(C)(C)C)n2c(-c3ccc(C(F)(F)F)cc3)nc3ccccc32)cc1 (stereo not given)	none (no result: PfM18AAP inh-1, Lipid droplet, Arr AP2 block)
O=C(O)c1ccc(-n2c(O)c(C=C3N=c4ccccc4=N3)sc2=S)cc1	PfM18AAP inh-1 51 | PfM18AAP inh-2 inactive | CTSL1 counter inactive
COc1ccc(NC(=O)Nn2cnnc2)cc1OC	PfM18AAP inh-1 55.3 | PfM18AAP inh-2 43.9 | CTSL1 counter inactive
Cc1c(/C=N/NC(=O)CNc2ccccc2)c2ccccn2c1C(=O)c1ccc(Cl)cc1	none
Cc1cc(Cl)cc(C)c1OCCOCCNCc1ccccc1	none
COc1cccc(C(=O)NNC(=O)Cc2csc(N)n2)c1	PfM18AAP inh-1 36 | PfM18AAP inh-2 inactive | CTSL1 counter inactive
COc1ccc2[nH]cc(CCn3ccc(O)c(C/C=C/c4ccccc4)c3=O)c2c1	none
Cc1ccc(NC(=S)Nc2cccc(-c3n[nH]c(=S)o3)c2)cc1	none
O=C(O)c1ccccc1C(=O)Nn1cnnc1	PfM18AAP inh-1 37.5 | PfM18AAP inh-2 35.9 | CTSL1 counter inactive
Cc1ccc(CNC(=O)C2(C)CCN2C(=O)Cc2ccc(-c3ccccc3)cc2)cc1 (stereo not given)	none (no result: PfM18AAP inh-1, Lipid droplet, Arr AP2 block)
Cc1nc2ccccn2c1-c1ccnc(=S)[nH]1	PfM18AAP inh-1 37 | PfM18AAP inh-2 inactive | CTSL1 counter inactive
O=C(CP(=O)(c1ccccc1)c1ccccc1)Nn1cnnc1	PfM18AAP inh-1 34.5 (no result: Lipid droplet) | PfM18AAP inh-2 49.1 | CTSL1 counter inactive
O=C1C2C3CC(C(Br)C3Br)C2C(=O)N1c1nccs1 (stereo not given)	none (no result: PfM18AAP inh-1, Lipid droplet)
CCC(=O)NNc1nc2c(F)cc(F)cc2s1	PfM18AAP inh-1 44 | PfM18AAP inh-2 inactive | CTSL1 counter inactive
O=C(NN=Cc1cccc(OCc2ccccc2)c1)c1cc(-c2ccc(Cl)cc2)n[nH]1	none (no result: PfM18AAP inh-1, NRP1-CendR mod, m5-HT2A agonist, Lipid droplet, Arr AP2 block)
O=C(NNc1nc2c(F)cc(F)cc2s1)C1=COCCO1	PfM18AAP inh-1 33 | PfM18AAP inh-2 inactive | CTSL1 counter inactive

Source: PubChem (several laboratories)
